Series [1] is described as follows: Aqueous solubility by nephelometry. In kind it is physicochemical. To be noted: concentration range; for Sol2.0: 0.01 M HCl (approx. pH 2.0); for Sol6.5: pH 6.5 phosphate buffer.
The nature of series [2]: Plasma exposure after oral administration to mice. In kind it is in vivo. As to conditions: 100 mg/kg, plasma concentration versus time profile.
The conditions of series [3]: after 100 mg/kg oral dose of Ro 13-3978 to mice; cited from earlier work.
Series [4] concerns cultured adult S. mansoni. To be noted: cited from earlier work.
In series [5] the test system is S. mansoni. To be noted: cited from earlier work; for single oral dose ED50: S. mansoni mouse model.
For series [6], the system named is schistosomula (NTS). To be noted: 10 μM concentration; cited from earlier work.
The nature of series [7]: In vitro intrinsic clearance in human liver microsomes. Type of series: in vitro ADME. To be noted: absence of co-factor. In a few lines:
(§1)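 Test compound incubated with human or mouse liver microsomes. Control incubations without NADPH detect cofactor-independent degradation, such as by non-specific microsomal esterases. Read-out is intrinsic clearance, also expressed as in vitro half-life.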

For series [8], the system named is S. mansoni. Nature of the series: In vivo antischistosomal activity in S. mansoni-infected mice. To be noted: 1 × 100 mg/kg po.
Series [9] in a line: In vitro intrinsic clearance in mouse liver microsomes. Type of series: in vitro ADME. As to conditions: absence of co-factor. The method in brief: as §1
(In general: Microsomes from liver hold many membrane-bound enzymes, among them those of drug oxidation.)

Where “and” joins values, the source holds several entries; their conditions need not be identical. Equal entries are not always repeated. Where two headings read alike, the source gives them in different places. Marks after values point to notes of the source that are not given here.

The values that follow come from paper PMC6301076 (Bioorganic & medicinal chemistry letters, 2018).

For the molecule `CC(C)(C(=O)O)N1CCCN(c2ccc(F)c(C(F)(F)F)c2)C1=O` [compound 4], in series [1], the Sol2.0 is on record as >100/>100 μg/mL and the Sol6.5 was >100/>100 μg/mL.
As for `CC(C)(NC(=O)Nc1ccc(F)c(C(F)(F)F)c1)C(=O)O` [compound 2], the oral absorption entry in [2] is “rapid and extensive absorption”. In series [3], the “exposure relative to that of Ro 13-3978, based on AUC0-24h” value is listed as < 1%. Also, the Sol2.0 in series [1] fell in the range of 25 to 50 µg/mL. Moreover, in [4] (10 μM concentration), the “activity against cultured adult S. mansoni” value is on record as “no activity”. Further, the “S. mansoni WBR” value in series [5] (1 × 100 mg/kg po, S. mansoni-infected mice, ref 4 (Wang et al.), 100 mg/kg) was 67% and 67^d %. Moreover, the “activity against schistosomula (NTS)” value in series [6] is “no activity”.
In the case of `CC(C)(C(=O)O)n1c(=O)[nH]c2cc(C(F)(F)F)c(F)cc21` [compound 10], in [1], the Sol2.0 fell in the range of 50 to 100 µg/mL.
Same read-out and setting: in the case of `CC(C)(C(=O)O)N1Cc2cc(F)c(C(F)(F)F)cc2NC1=O` [compound 11] it was 50 to 100 µg/mL.
With `CC(C)(CC(=O)Nc1ccc(F)c(C(F)(F)F)c1)C(=O)O` [compound 5], in series [1], the Sol2.0 is reported as 25-50/25-50 μg/mL and the Sol6.5 was 25-50/25-50 μg/mL.
The molecule `CC(C)(NC(=O)Nc1ccccc1)C(=O)O` [compound 3] had a Sol6.5 in series [1] of 50 to 100 µg/mL.
Turning to `CCOC(=O)C(C)(C)NC(=O)Nc1ccc(F)c(C(F)(F)F)c1` [compound 13], in series [1], the Sol2.0 is 3.1-6.3/3.1-6.3 μg/mL and the Sol6.5 is reported as 3.1-6.3/3.1-6.3 μg/mL. In addition, the “stability in control microsomal incubations” value in series [7] was “underwent non-NADPH mediated degradation”. Moreover, the “S. mansoni WBR” value in series [8] is 70^f %. For the same molecule, in series [9], the “stability in control microsomal incubations” value was “underwent non-NADPH mediated degradation”.
For the molecule `O=C(Nc1ccc(F)c(C(F)(F)F)c1)NC1(C(=O)O)CC1` [compound 8], in series [1], the Sol2.0 is >100/>100 μg/mL and the Sol6.5 is >100/>100 μg/mL.
`O=C(Nc1ccc(F)c(C(F)(F)F)c1)NC1(C(=O)O)CCC1` [compound 9] returned a Sol2.0 in [1] of 50 to 100 µg/mL.
On to `CC1(C)NC(=O)N(c2ccc(F)c(C(F)(F)F)c2)C1=O` [Ro 13-3978, reference compound], for which the “effect on cultured adult S. mansoni” value in series [4] is “little effect”. For the same molecule, the “single oral dose ED50” value in series [5] is listed as 15 mg/kg.
For the molecule `O=C(C1CCCCC1)N1CC(=O)N2CCc3ccccc3C2C1` (stereo not drawn) [praziquantel, reference compound], in series [5], the “single oral dose ED50” value is on record as 172 mg/kg.
In [1], `CC(C)(NC(=O)Cc1ccc(F)c(C(F)(F)F)c1)C(=O)O` [compound 6] displayed a Sol2.0 of 50 to 100 µg/mL and a Sol6.5 of 25 to 50 µg/mL.
The like results for `CC(C)(NC(=O)Nc1ccc(F)c(C(F)(F)F)c1)C(N)=O` [compound 12] were, in that order, 50-100/50-100 μg/mL and 50-100/50-100 μg/mL.
For `O=C(O)CNC(=O)Nc1ccc(F)c(C(F)(F)F)c1` [compound 7] the same measures were >100/>100 μg/mL and >100/>100 μg/mL.
